# Measurements published in article PMC3548047 (Nature, 2013).
# Where a SMILES comes first, the peptide text is derived from it. The star is where a group is joined. Myristoyl = CCCCCCCCCCCCCC(=O)*
# Key:
# [1] = target: T1, PKMζ (Rattus norvegicus, UniProt P09217); experiment: LANCE TR-FRET in vitro kinase assay, purified PKMζ; type: biochemical
# T1 sequence (P09217 1-409 isoform P09217-2): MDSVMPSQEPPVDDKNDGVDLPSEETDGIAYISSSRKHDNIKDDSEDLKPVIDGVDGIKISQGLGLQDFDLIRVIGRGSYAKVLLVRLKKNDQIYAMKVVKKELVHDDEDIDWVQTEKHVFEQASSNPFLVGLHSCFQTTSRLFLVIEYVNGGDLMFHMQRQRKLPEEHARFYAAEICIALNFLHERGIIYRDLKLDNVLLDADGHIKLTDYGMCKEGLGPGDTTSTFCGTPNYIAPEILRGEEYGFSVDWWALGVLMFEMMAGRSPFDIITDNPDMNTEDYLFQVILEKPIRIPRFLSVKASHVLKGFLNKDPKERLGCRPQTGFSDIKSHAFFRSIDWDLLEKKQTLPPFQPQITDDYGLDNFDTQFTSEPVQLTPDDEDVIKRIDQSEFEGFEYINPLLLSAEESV
# [2] = target: T2, PKCζ (Rattus norvegicus, UniProt P09217); experiment: LANCE TR-FRET in vitro kinase assay, purified PKCζ; type: biochemical
# T2 sequence (P09217 1-592): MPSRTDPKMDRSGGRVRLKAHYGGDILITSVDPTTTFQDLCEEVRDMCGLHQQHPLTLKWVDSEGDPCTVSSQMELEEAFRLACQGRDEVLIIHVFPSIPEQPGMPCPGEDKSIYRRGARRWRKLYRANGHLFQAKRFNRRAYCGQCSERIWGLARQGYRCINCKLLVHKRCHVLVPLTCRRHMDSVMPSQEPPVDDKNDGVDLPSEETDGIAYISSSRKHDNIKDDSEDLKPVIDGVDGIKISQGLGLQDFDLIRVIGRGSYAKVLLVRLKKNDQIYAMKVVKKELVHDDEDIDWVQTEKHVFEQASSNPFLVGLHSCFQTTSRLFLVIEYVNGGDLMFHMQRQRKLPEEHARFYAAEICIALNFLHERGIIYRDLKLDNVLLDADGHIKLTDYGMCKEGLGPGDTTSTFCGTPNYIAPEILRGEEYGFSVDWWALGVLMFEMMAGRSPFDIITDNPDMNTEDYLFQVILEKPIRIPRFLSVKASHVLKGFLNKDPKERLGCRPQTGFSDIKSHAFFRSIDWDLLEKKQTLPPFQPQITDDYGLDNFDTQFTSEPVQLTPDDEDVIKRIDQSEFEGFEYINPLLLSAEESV
# [3] = target: T3, PKCι (Rattus norvegicus, UniProt F1M7Y5); experiment: LANCE TR-FRET in vitro kinase assay, purified PKCι; type: biochemical
# T3 sequence (F1M7Y5 1-596): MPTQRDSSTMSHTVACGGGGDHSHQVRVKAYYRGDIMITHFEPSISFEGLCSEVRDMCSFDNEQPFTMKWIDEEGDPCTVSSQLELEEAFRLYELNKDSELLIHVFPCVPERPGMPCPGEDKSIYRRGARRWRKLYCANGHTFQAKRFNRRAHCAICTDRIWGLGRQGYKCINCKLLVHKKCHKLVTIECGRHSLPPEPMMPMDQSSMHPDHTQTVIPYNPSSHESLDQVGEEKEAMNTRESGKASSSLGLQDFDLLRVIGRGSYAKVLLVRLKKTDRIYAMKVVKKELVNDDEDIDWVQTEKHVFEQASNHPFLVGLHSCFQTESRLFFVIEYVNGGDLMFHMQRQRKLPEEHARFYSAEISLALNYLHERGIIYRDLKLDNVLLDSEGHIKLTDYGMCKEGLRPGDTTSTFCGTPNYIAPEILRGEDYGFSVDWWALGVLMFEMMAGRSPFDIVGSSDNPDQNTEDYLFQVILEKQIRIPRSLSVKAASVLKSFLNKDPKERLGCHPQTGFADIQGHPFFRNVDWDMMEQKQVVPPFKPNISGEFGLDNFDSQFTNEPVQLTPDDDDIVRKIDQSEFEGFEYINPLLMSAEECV
# [4] = test system: Prkcz−/− mice (cocaine reward memory); type: in vivo; conditions: ZIP 10 nmol/µl, 1 µl per side into NAc
# Method in brief: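 Two-chamber CPP with 20-min conditioning sessions; saline or cocaine 10 mg/kg i.p., counterbalanced. Bilateral cannulae placed in the NAc (1.40 mm anterior, ±1.0 mm lateral, −3.8 mm ventral) under ketamine/xylazine, with one week of recovery. ZIP at 10 mM in 0.9% saline, or saline, via injectors 0.7 mm past the guides, left 1 min. Index: cocaine-side time on test minus preconditioning time. Mice with placements outside the NAc (Nissl) and Grubbs outliers excluded.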
# [5] = test system: fear memory in rats; conditions: ZIP administration into the amygdala; cited from earlier work
# [6] = test system: object location memory in rats; conditions: ZIP bilaterally into the hippocampus; cited from earlier work
# [7] = test system: cocaine reward memory in rats; conditions: ZIP injection into the NAc; cited from earlier work
# [8] = test system: Prkcz−/− mice (drug reward memory); experiment: Cocaine conditioned place preference, non-cannulated Prkcz−/− mice; type: in vivo; conditions: cocaine 10 mg/kg i.p.; male mice; t=0.153, P=0.88
SMILES,Ki [1],Ki [2],"inhibition of PKMζ, PKCι and PKCζ compared (Ki), in words ([1]; in vitro kinase assay, PKMζ)",Ki [3],also measured
"COc1ccc2c(c[n+](C)c3c4cc5c(cc4ccc23)OCO5)c1OC [Chelerythrine, chelerythrine]",76 µM,–,–,–,"inhibition of PKMζ with DTT, in words ([1]; 1 mM DTT included): lost all inhibitory activity; appearance in the presence of DTT ([1]; 1 mM DTT present): changed color; inhibition of PKMζ without DTT, in words ([1]; assayed without dithiothreitol (DTT)): weak inhibitor of PKMζ"
CCCCCCCCCCCCCC(=O)N[C@@H](CCCNC(=N)N)C(=O)N[C@@H](CC(C)C)C(=O)N[C@@H](Cc1ccc(O)cc1)C(=O)N[C@@H](CCCNC(=N)N)C(=O)N[C@@H](CCCCN)C(=O)N[C@@H](CCCNC(=N)N)C(=O)N[C@H](C(=O)N[C@@H](Cc1c[nH]c2ccccc12)C(=O)N[C@@H](CCCNC(=N)N)C(=O)N[C@@H](CO)C(=O)N[C@@H](C)C(=O)NCC(=O)N[C@@H](CCCNC(=N)N)C(=O)O)[C@@H](C)CC [Scrambled ZIP] (Myristoyl-RLYRKRIWRSAGR-OH; N-terminus and C-terminus assumed),15.4 µM,5.51 µM,"inhibited PKMζ, PKCι and PKCζ with similar Ki values",4.92 µM,–
"CCCCCCCCCCCCCC(=O)N[C@@H](CO)C(=O)N[C@H](C(=O)N[C@@H](Cc1ccc(O)cc1)C(=O)N[C@@H](CCCNC(=N)N)C(=O)N[C@@H](CCCNC(=N)N)C(=O)NCC(=O)N[C@@H](C)C(=O)N[C@@H](CCCNC(=N)N)C(=O)N[C@@H](CCCNC(=N)N)C(=O)N[C@@H](Cc1c[nH]c2ccccc12)C(=O)N[C@@H](CCCNC(=N)N)C(=O)N[C@@H](CCCCN)C(=O)N[C@@H](CC(C)C)C(=O)O)[C@@H](C)CC [ZIP, myristoylated zeta inhibitory peptide] (Myristoyl-SIYRRGARRWRKL-OH; C-terminus assumed)",2.11 µM,1.7 µM,"inhibited PKMζ, PKCι and PKCζ with similar Ki values",1.43 µM,"t statistic for ZIP versus saline, cocaine CPP [4]: 2.258; performance in cued fear conditioning, in words [5]: impaired; difference in Ki values between ZIP and scrambled ZIP ([1]; PKMζ, in vitro kinase assay): 7.3 -fold; object location memory performance, in words [6]: impaired; cocaine reward memory, in words [7]: can erase cocaine reward memory"
COC(=O)[C@H]1[C@@H](OC(=O)c2ccccc2)C[C@@H]2CC[C@H]1N2C [cocaine],–,–,–,–,"cocaine CPP index, Prkcz−/− versus wild-type, in words [8]: no genotype difference in the cocaine CPP index"
